# Results pooled from the literature.
# Compare with care: the assays were run in different laboratories.
# EGFR G719S: Epidermal growth factor receptor (EGFR, Homo sapiens, UniProt P00533, G719S)
# EGFR L861Q: Epidermal growth factor receptor (EGFR, Homo sapiens, UniProt P00533, L861Q)
# EGFR: Epidermal growth factor receptor (EGFR, Homo sapiens, UniProt P00533)
# EGFR T790M: Epidermal growth factor receptor (EGFR, Homo sapiens, UniProt P00533, T790M)
# EGFR L858R: Epidermal growth factor receptor (EGFR, Homo sapiens, UniProt P00533, L858R)
# EGFR L858R/T790M: Epidermal growth factor receptor (EGFR, Homo sapiens, UniProt P00533, L858R/T790M)
Structure (SMILES),target,assay,setting,measurement,result
NS(=O)(=O)c1cc(NC(=O)C2(c3ccccc3Cl)CC2)ccc1Oc1cccc(Cl)c1,EGFR G719S,"cell-free assay, competition with immobilised ligand",1 µM,remaining binding,98%
N[C@@H]1CCN(c2nccc(-c3cnn4ncccc34)n2)C1,EGFR L861Q,binding,1 µM,remaining binding,92%
CC(C)[C@@H]1NC(=O)CCNC(=O)CCNC(=O)[C@H](Cc2ccc(O)cc2)NC(=O)[C@H](Cc2ccc(O)cc2)NC(=O)[C@H](Cc2ccccc2)NC(=O)[C@@H](Cc2ccc(O)cc2)NC(=O)CSC[C@@H](C(=O)NCC(N)=O)NC(=O)CCNC(=O)[C@H](CCCNC(=N)N)NC(=O)[C@H](CCCNC(=N)N)NC(=O)[C@H](Cc2ccc(O)cc2)NC(=O)[C@H](C(C)C)NC(=O)[C@H](C(C)C)NC(=O)[C@H](CC(N)=O)NC1=O,EGFR,"binding, SPR",,kon,217000 M⁻¹ s⁻¹
Oc1cccc(-c2nc(N3CCOCC3)c3oc4ncccc4c3n2)c1,EGFR,cell-free assay,0.5 µM,remaining signal,83.8%
CN(CCCC(F)(F)F)c1nccc(-c2cnn3ncccc23)n1,EGFR T790M,binding,1 µM,remaining binding,78%
C[C@H](c1ccnc(Nc2nc3ccc(-c4cc(N(C)C)ncn4)cc3[nH]2)c1)N1CCN(C(=O)CC(F)(F)F)CC1,EGFR L861Q,"cell-free assay, competition with immobilised ligand",0.1 µM,remaining binding,76%
CC(C)[C@@H]1NC(=O)CC(c2ccccc2)NC(=O)CC(CCC(N)=O)NC(=O)[C@H](Cc2ccc(O)cc2)NC(=O)[C@H](Cc2ccc(O)cc2)NC(=O)[C@H](Cc2ccccc2)NC(=O)[C@@H](Cc2ccc(O)cc2)NC(=O)CSC[C@@H](C(=O)NCC(N)=O)NC(=O)CCNC(=O)[C@H](CCCNC(=N)N)NC(=O)[C@H](CCCNC(=N)N)NC(=O)[C@H](Cc2ccc(O)cc2)NC(=O)[C@H](C(C)C)NC(=O)[C@H](C(C)C)NC(=O)[C@H](CC(N)=O)NC1=O (stereo partly drawn),EGFR,"binding, SPR",,kon,165000 M⁻¹ s⁻¹
Cc1cc(NC(=O)c2cccc3cc(-c4cccc5[nH]nc(N)c45)ccc23)ccc1F,EGFR T790M,"enzyme activity, inhibitor",0.1 µM,activity vs control,98%
CC(C)c1ccc(NC(=O)c2cccs2)c(-c2nc3ccccc3[nH]c2=O)c1,EGFR,"enzyme activity, inhibitor",1 µM,activity vs control,93%
Nc1ncnc2occ(-c3ccc(NC(=O)Nc4cc(C(F)(F)F)ccc4F)cc3)c12,EGFR L858R,cell-free assay,20 µM,remaining signal,19%
Cc1cnc(NC2CCOCC2)nc1-n1cnc(C(=O)NC(CN)c2cc(F)cc(Cl)c2)c1 (stereo not drawn),EGFR T790M,"enzyme activity, inhibitor, radiometric",1 µM,remaining activity,98%
CCN(CC)CCNC(=O)c1c(C)[nH]c(/C=C2\C(=O)Nc3ccc(Cl)cc32)c1C,EGFR,cell-free assay,0.5 µM,remaining signal,97%
O=C1CCc2cc(Nc3cc(OC4CCOCC4)c([N+](=O)[O-])cc3Cl)ccc2N1,EGFR T790M,"cell-free assay, competition with immobilised ligand",1 µM,remaining binding,85%
Cc1sc(C(=O)NC2COC2)cc1-n1cc(NC(=O)Nc2c(F)cccc2Cl)cn1,EGFR,"enzyme activity, inhibitor",10 µM,remaining activity,98.5%
COc1cc(-c2cn(C3CCc4ccccc4N(CC(F)(F)F)C3=O)nn2)ccc1-n1ccc(C)n1 (stereo not drawn),"Epidermal growth factor receptor (EGFR, Homo sapiens, UniProt P00533, del746-750)","cell-free assay, competition with immobilised ligand",1 µM,remaining binding,100%
COc1cc(-c2cc(-c3ccc(N4CCNCC4)cc3)cnc2N)cc(OC)c1OC,EGFR L858R,"enzyme activity, inhibitor",1 µM,inhibition,76%
Cc1ccc(C(=O)Nc2ccc(CN3CCN(C)CC3)c(C(F)(F)F)c2)cc1C#Cc1cnc2cccnn12,EGFR,cell-free assay,23.5 nM,remaining signal,55%
C=CC(=O)Nc1cc(Nc2nc(N3CCc4sccc4C3)c3cccnc3n2)c(OC)cc1N1CCSCC1,EGFR L858R/T790M,"enzyme activity, inhibitor, ELISA",0.1 µM,inhibition,23.9%
Cc1ccc(C(=O)NCc2ccsc2)cc1C#Cc1cn(C(C)C)c2ncnc(N)c12,EGFR,"enzyme activity, inhibitor",1 µM,activity vs control,86%
COc1cc2ncnc(Nc3ccc(Oc4ccccc4)cc3C)c2cc1OC,EGFR L858R/T790M,"enzyme activity, inhibitor",1 µM,inhibition,26%
CN(C)c1ncnc(-c2ccc3nc(Nc4cc(CN5CCN(C(=O)CC(F)(F)F)CC5)ccn4)[nH]c3c2)c1Cl,EGFR L858R,"cell-free assay, competition with immobilised ligand",1 µM,remaining binding,100%
CC/C(=N\NC(=O)NCc1cccc(O)c1)c1ccc(O)c(C)c1O,EGFR L861Q,"enzyme activity, inhibitor",0.1 µM,inhibition,0.4%
COc1cc2ncnc(Nc3ccc(Oc4ccccc4)c(C)c3C)c2cc1OC,EGFR,"enzyme activity, inhibitor",1 µM,inhibition,91%
COc1ccnn2ncc(-c3ccnc(N(C)C)n3)c12,EGFR T790M,binding,1 µM,remaining binding,100%
C/C=C/C(=O)Nc1cc(Nc2nc(Nc3cnn(C)c3)c3sccc3n2)c(OC)cc1N(C)CCN(C)C,EGFR L858R/T790M,"enzyme activity, inhibitor, ELISA",0.1 µM,inhibition,18.3%
CC(C)(O)[C@H]1CC[C@H](Nc2ccc3ncc(-c4cccc(C(F)(F)F)c4)n3n2)CC1,EGFR,"enzyme activity, inhibitor",1 µM,remaining activity,80%
CN(C)C(=O)Cn1cc(-c2nc(C3(c4ccc(-c5cnc(N)nc5)cc4)CC3)no2)cn1,"Epidermal growth factor receptor (EGFR, Homo sapiens, UniProt P00533, A750P/del747-749)","cell-free assay, competition with immobilised ligand",1 µM,remaining binding,80%
COc1cc2ncnc(Nc3cccc(Cl)c3)c2cc1OC,EGFR,cell-free assay,0.5 µM,remaining signal,0.718%
Cc1ccc(NC(=O)c2ccc(C)c(C(F)(F)F)c2)cc1C#Cc1nn(C2CCC(O)CC2)c2ncnc(N)c12 (stereo not drawn),EGFR T790M,cell-free assay,10 µM,remaining signal,4%
C[C@H]1CCN(c2nccc(-c3cnn4ncccc34)n2)C1,"Epidermal growth factor receptor (EGFR, Homo sapiens, UniProt P00533, del752-759)",binding,1 µM,remaining binding,97%
CNC(=O)Nc1ccc2c(c1)[C@@]1(CC2)OC(=O)N(CC(=O)N(Cc2ccc(F)cc2)[C@@H](C)C(F)(F)F)C1=O,"Epidermal growth factor receptor (EGFR, Homo sapiens, UniProt P00533, del747-752/P753S)","cell-free assay, competition with immobilised ligand",1 µM,remaining binding,85%
C=CC(=O)Nc1cc(Nc2nc(N3CCc4sccc4C3)c3cccnc3n2)c(OC)cc1N1CCOCC1,EGFR L858R/T790M,"enzyme activity, inhibitor, ELISA",0.1 µM,inhibition,23.5%
N#Cc1ccc(Nc2ccc3[nH]c(=O)[nH]c3c2)c(Cl)c1,"Epidermal growth factor receptor (EGFR, Homo sapiens, UniProt P00533, del747-750/T751S)","cell-free assay, competition with immobilised ligand",1 µM,remaining binding,100%
C=C(Cl)C(=O)Nc1cc(Nc2nc(Nc3cnn(C)c3)c3sccc3n2)c(OC)cc1N1CCN(C)CC1,EGFR L858R/T790M,"enzyme activity, inhibitor, ELISA",0.1 µM,inhibition,54.1%
CN(C)c1nccc(-c2cnn3ncccc23)n1,EGFR G719S,binding,1 µM,remaining binding,100%
N#C/C(=C\c1ccc(O)c(O)c1)C(=O)NCc1ccccc1,EGFR,cell-free assay,0.5 µM,remaining signal,72.4%
